# Compound activity: PubChem BioAssay, Sanford-Burnham Center for Chemical Genomics
# PPC-1+TRAIL kill = PPC-1 cancer cell killing with TRAIL present; PPC-1 cells + TRAIL, ATPLite viability luminescence; cell killing (% activity), % at 4 µM or 5 µM; 220,000 compounds, 0.41% hits; AID 1443;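 active means cell killing above 50% in the first pass at 4 µM, then a duplicate retest at 5 µM averaging 50% or more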;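 further: plate controls were cells with TRAIL plus DMSO for no effect and medium-only wells lacking cells for full effect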
# FLuc stim CS = affects firefly luciferase, flagging false hits in luciferase stimulation screens; activation factor at 10 µM; ATPlite luciferase biochemical, luminescence, 10 min; 0 = ATP-free wells, 1 = DMSO control; P08659; 200,000 tested, under 10 active;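 active means luciferase activation factor, scaled between plate controls, of at least 2 with compound at 10 µM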
# Target sequence (P08659 whole entry, looked up): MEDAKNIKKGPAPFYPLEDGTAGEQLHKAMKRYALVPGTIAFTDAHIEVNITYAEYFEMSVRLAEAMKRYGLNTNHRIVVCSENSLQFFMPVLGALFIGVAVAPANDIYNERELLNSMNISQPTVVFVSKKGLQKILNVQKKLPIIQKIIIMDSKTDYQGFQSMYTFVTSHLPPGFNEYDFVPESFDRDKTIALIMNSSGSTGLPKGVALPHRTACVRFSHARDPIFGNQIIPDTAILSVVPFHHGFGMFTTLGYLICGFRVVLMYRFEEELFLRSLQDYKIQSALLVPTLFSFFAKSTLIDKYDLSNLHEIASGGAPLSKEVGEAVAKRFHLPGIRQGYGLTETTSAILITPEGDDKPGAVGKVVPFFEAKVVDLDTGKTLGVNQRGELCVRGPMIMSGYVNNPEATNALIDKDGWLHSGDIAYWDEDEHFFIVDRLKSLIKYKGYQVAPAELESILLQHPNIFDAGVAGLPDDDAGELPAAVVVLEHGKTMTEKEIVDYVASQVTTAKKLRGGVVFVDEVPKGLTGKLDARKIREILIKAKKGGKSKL
#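 Material: luciferase plus luciferin reagent, cell-free. Medium: PBS buffer for ATP. Also added: ATP substrate, dispensed from a 10.24 µM working solution in PBS. Doses: test compounds dosed from 2 mM stocks in 100% DMSO. Incubation: 10 min post-reagent at room temperature. Technique: light output (luminescence). Read-out basis: luminescence gain marking luciferase activators.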
# FLuc inhib CS = inhibits firefly luciferase, flagging false hits in luciferase inhibition screens; P08659; ATPLite firefly luciferase biochemical luminescence, 10 min; inhibition, % at 10 µM; 200,000 compounds, 1.5% hits; AID 1006;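 active means inhibition above about 50% when tested at 10 µM, limit read from the data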
# C8 TRAIL sens = caspase-8 TRAIL sensitization; 360,000 compounds, 1% hits; AID 624354; inhibition (viability loss, TRAIL sensitization), % at 10 µM; NB7+C8 cells + TRAIL, ATPlite viability luminescence;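 active means compounds causing at least 50% loss of cell viability in the single-dose screen, relative to plate controls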
# * hit, by the source's call; nt = no result shown. Hits are enriched below; roughly 1.5% of the tested compounds scored in any of these assays.
SMILES,PPC-1+TRAIL kill,FLuc stim CS,FLuc inhib CS,C8 TRAIL sens
CCCCCN1C(=O)c2cc(OC)ccc2[C@@]2(C(=O)OCC)Cc3cc(Cl)ccc3[C@@H]12,nt,nt,nt,84.7*
CCOC(=O)[C@]12Cc3cc(Cl)ccc3[C@H]1N(Cc1ccccc1)C(=O)c1cc(OC)ccc12,nt,nt,nt,88.6*
CC(C)(C)n1cc(C(=O)c2ccc3ccccc3c2O)cn1,41.6,0.3,68.8*,50.3*
COC(=O)C1=C(c2ccc(-c3ccccc3)c(F)c2)C[C@@H]2CC[C@H]1N2C(=O)NCc1cc(C)oc1C(F)(F)F,nt,nt,nt,21.5
Cc1ccc(-c2cc(-c3ccc(C)cc3)[n+](-c3ccccc3)c(-c3ccc(C)cc3)c2)cc1,nt,nt,nt,70.9*
C=C[C@@H]1C[C@@]1(C)[C@@H](NP(=O)(c1ccccc1)c1ccccc1)c1ccccc1,9.0,1,-1.0,0.7
CCOC(=O)[C@]12Cc3cc4ccccc4cc3[C@H]1N(Cc1ccccc1)C(=O)c1cc(OC)ccc12,nt,nt,nt,64.2*
CN1CCN(C(=O)COc2ccc3ccccc3c2)CC1,nt,nt,nt,-1.4
CCC1C2CC3C4N(C)c5ccccc5C45CC(C2C5O)N3[C@@H]1O (stereo partly drawn),nt,nt,nt,-14.9
COc1ccc(C(=O)C2CCCN(Cc3ccsc3)C2)cc1OC (stereo not drawn),29.8,1,-2.2,0.8
Nc1ccccc1C(=O)OCC(=O)N1CCc2ccccc21,-1.0,0.7,27.7,10.3
CCC(=NCc1cccnc1)c1c(O)n(-c2ccccc2)c(=O)[nH]c1=O,20.2,nt,nt,-9.0
Cc1cc2c(C(F)(F)F)cc(=O)oc2c2c1NCCC2,14.2,1.1,-9.0,5.7
CCOc1ccc(-c2c(C)n(-c3ccc(OCC)cc3)c3[n+]2CCCCC3)cc1,48.0,nt,nt,51.7*
CC(=O)[C@H]1CCC2C3CC[C@H]4C[C@@H](O)CC[C@]4(C)C3CC[C@@]21C (stereo partly drawn),nt,nt,nt,-2.6
C=CCn1c(O)c(C(C)=NCc2cccnc2)c(=O)[nH]c1=O,11.1,1.1,-5.6,-14.5
COc1ccc(N=Nc2c(O)[nH]c(=S)[nH]c2=O)cc1,11.2,0.4,59.0*,19.6
CCCCCCCCCCCCCCCC[N+](C)(C)C,nt,nt,nt,85.0*
CC(Cc1ccccc1)N1Cc2ccccc2C1 (stereo not drawn),nt,nt,nt,-10.9
Cc1ccc(-c2cc(-c3ccccc3)cc(-c3ccccc3)[n+]2-c2ccccc2)cc1,nt,nt,nt,90.6*
CCN1CCOC(c2ccccc2)C1 (stereo not drawn),nt,nt,nt,3.9
CC1CC(C)CC(C)C(O)C(C#N)=CC=CCC(C2CCCC2C(=O)O)OC(=O)CC(O)C(C)C1 (stereo not drawn),nt,nt,nt,65.8*
CCOC(=O)[C@]12Cc3cc(C)ccc3[C@H]1N(C)C(=O)c1ccccc12,nt,nt,nt,-6.3
O=C1C2CCN(CC2)[C@@H]1Cc1ccc2ccccc2c1O,-5.5,0.9,7.0,-20.7
Nc1ccc(CCN2CCN(c3cccc(C(F)(F)F)c3)CC2)cc1,nt,nt,nt,11.7
SMILES,PPC-1+TRAIL kill,FLuc stim CS,FLuc inhib CS,C8 TRAIL sens
CCOC(=O)c1cccc(-[n+]2c(-c3ccccc3)cc(-c3ccccc3)cc2-c2ccccc2)c1,nt,nt,nt,57.6*
CCOC(=O)[C@]12Cc3cc4ccccc4cc3[C@H]1N(Cc1ccccc1)C(=O)c1ccccc12,nt,nt,nt,66.7*
CC(=O)O[C@@H]1CC[C@]2(C)C3CC[C@@]4(C)C(C[C@@H](O)[C@@H]4O)C3[C@@H](OC(C)=O)C[C@H]2C1 (stereo partly drawn),nt,nt,nt,-1.9
CN1C(=O)N(C)C(=O)C2(Sc3ccccc3C2=O)C1=O,-6.0,1,-3.4,-13.1
O=[N+]([O-])c1ccc(N2CCOCC2)c2c1no[n+]2[O-],nt,nt,nt,93.6*
O=c1[nH]c(=S)[nH]c(O)c1N=Nc1ccc(OC(F)F)cc1,25.9,0.4,56.8*,25.7
CCOC(=O)[C@]12Cc3cc(Cl)ccc3[C@H]1N(C)C(=O)c1ccccc12,nt,nt,nt,7.2
C[C@]12CCC3C(CCC4=CC(O)CC[C@@]43/C=N/O)C1(O)CCC2C1=CC(=O)OC1 (stereo partly drawn),nt,nt,nt,51.7*
COC(=O)[C@@H]1[C@@H](C(=O)OC)C2(c3ccccc3-c3ccccc32)N(c2ccc(Cl)cc2)N1C#N,25.9,1,-2.8,91.7*
O=[N+]([O-])O[C@H]1CO[C@H]2[C@@H]1OC[C@H]2O[N+](=O)[O-],nt,nt,nt,-10.6
CCCCCC(=O)N[C@@H](c1ccccc1)[C@@H](O)C(=O)O[C@H]1C[C@@]2(O)[C@@H](OC(=O)c3ccccc3)C3[C@](C)(C(=O)[C@H](O)C(=C1C)C2(C)C)[C@@H](OC1OCC(O)C(O)C1O)C[C@H]1OC[C@@]31OC(C)=O (stereo partly drawn),nt,nt,nt,2.7
C=CCn1c(O)c(C(C)=NCc2cc(OC)cc(OC)c2)c(=O)[nH]c1=O,28.3,1,-3.5,81.6*
CCOc1ccc(Br)c(C2(O)CC(C)N(C)CC2C)c1 (stereo not drawn),-2.6,1,-4.4,-1.5
CC(=O)Nc1ccccc1C(=O)OCC(=O)Nc1ncccn1,nt,nt,nt,-9.6
COc1ccc(C[C@H]2NC[C@H](O)[C@H]2OC(C)=O)cc1,nt,nt,nt,86.0*
CCOC(=O)[C@]12Cc3cc(OC)ccc3[C@H]1N(C(C)C)C(=O)c1cc(OC)ccc12,nt,nt,nt,54.6*
CCCCn1c(O)c(C(CC)=NCCCN(C)C)c(=O)[nH]c1=O,21.1,1.1,-5.7,-20.1
CC(=O)OC1CC(OC2C(O)CC(OC3C(O)CC(OC4CCC5(C)C(CCC6C5CCC5(C)C(C7=CC(=O)OC7)C(O)CC65O)C4)OC3C)OC2C)OC(C)C1OC1OC(CO)C(O)C(O)C1O (stereo not drawn),nt,nt,nt,62.5*
CCOC(=O)[C@]12Cc3cc(Cl)ccc3[C@H]1N(C(C)C)C(=O)c1ccccc12,nt,nt,nt,71.5*
CC(=O)OC1CC2(O)C3CCC4CC(O)CCC4(C)C3CCC2(C)C1C1=CC(=O)OC1 (stereo not drawn),nt,nt,nt,66.4*
CC1OC(OC2C(O)CC(OC3C(O)CC(OC4CCC5(C)C(CCC6C5CCC5(C)C(C7=CC(=O)OC7)C(O)CC65O)C4)OC3C)OC2C)CC(O)C1O (stereo not drawn),nt,nt,nt,60.5*
CCCCN=C[C@]12CCC(O)CC1(O)CCC1[C@@H]2CC[C@]2(C)[C@H](C3C=CC(=O)O3)CCC12O (stereo partly drawn),nt,nt,nt,42.2
CN1CCN(CC#CCOc2ccc(Cl)cc2)CC1,nt,nt,nt,8.5
Cc1cccc(C)c1OP(N)(=O)Oc1c(C)cccc1C,16.5,nt,nt,9.8
O=[N+]([O-])c1ccc(N2CCOCC2)c2cccnc12,-9.2,1,-2.9,-11.9
CC12CCC3C(CCC4(O)CC(O)CCC34C=O)C1(O)CCC2C1=CC(=O)OC1 (stereo not drawn),nt,nt,nt,69.1*
N#CC1c2ccccc2-n2nncc2CN1Cc1cc(Cl)cc(Cl)c1 (stereo not drawn),nt,nt,nt,75.9*
C[C@]12CC[C@H]3[C@@H](CC[C@]4(O)C[C@@H](O)CC[C@]34C=O)[C@@]1(O)CC[C@@H]2C1=CC(=O)OC1,nt,nt,nt,61.2*
